According to PMC6001651 (International Journal of Biological Sciences, 2018):
Where no end group is shown, it is not given here.

Assays:
[1] = Circular dichroism; format: physicochemical; settings: 100 µM peptide, 20 °C
Summary of the method: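 Test compound at 100 µM was dissolved in 10 mM ammonium acetate or in 50% TFE (v/v in 10 mM ammonium acetate) and read in a 1-mm cuvette. Spectra covered 190–260 nm at 20 °C, with three accumulations, 200 nm/min scan speed, 1 nm bandwidth and 0.5 nm data pitch. % α-helix was estimated by K2D on DichroWeb.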

[2] = Stability in serum; format: in vitro ADME; settings: 10% FBS in RPMI-1640, 37 °C
Summary of the method: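 Test compound at 50 μM was incubated in RPMI-1640 with 10% FBS at 37 °C for 24 h. Every 4 h, an aliquot was mixed with two volumes of 96% ethanol, held at 4 °C for 15 min and spun at 18,000× g for 2 min. Supernatants were analysed by RP-HPLC and MALDI-TOF. % remaining was the peak area relative to a serum-free stock; three independent experiments, mean ± s.d.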

[3] = test system: S. aureus (NCTC 10788); assay: Antimicrobial assay; format: cell-based
Summary of the method: (§1)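 Each organism was grown in Mueller-Hinton broth, and 10^5 CFU/mL were exposed to test compound at 1–512 μM in two-fold dilutions. Plates were incubated at 37 °C in humidified air for 16–24 h. For MBC, 20 µL from each well was plated on Mueller-Hinton agar. MBC was the lowest concentration giving no colonies.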

[4] = test system: E. coli (NCTC 10418); assay: Antimicrobial assay; format: cell-based
Summary of the method: as §1

[5] = test system: C. albicans (NCTC 1467); assay: Antimicrobial assay; format: cell-based
Summary of the method: as §1

[6] = test system: methicillin-resistant S. aureus (MRSA; ATCC 12493); assay: Antimicrobial assay; format: cell-based
Summary of the method: as §1

[7] = test system: P. aeruginosa (ATCC 27853); assay: Antimicrobial assay; format: cell-based
Summary of the method: as §1

[8] = test system: E. faecalis (NCTC 12697); assay: Antimicrobial assay; format: cell-based
Summary of the method: as §1

[9] = test system: all the microorganisms that we examined; assay: Antimicrobial assays, summary over all microorganisms examined; format: cell-based
Summary of the method: as §1

[10] = test system: S. aureus biofilm; format: cell-based
[11] = test system: P. aeruginosa biofilm; format: cell-based
[12] = test system: biofilm formation by S. aureus and P. aeruginosa; format: cell-based
[13] = test system: non-small cell lung cancer H157; assay: MTT anti-cancer assay; format: cell-based, human; settings: H157, 24 h
Summary of the method: (§2)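 Cells were seeded at 5000/well, grown 24 h at 37 °C in 5% CO2, then serum-starved for 6 h. Test compound at ten-fold concentrations from 10^-4 to 10^-9 M in serum-free medium was added for 24 h. MTT (5 mg/ml solution) was added for 4–6 h, formazan was dissolved in DMSO and OD was read at 550 nm. IC50 came from normalised curves; three independent experiments, mean ± s.d.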

[14] = test system: melanocyte MDA-MB-435S; assay: MTT anti-cancer assay; format: cell-based, human; settings: MBD-MB-435S, 24 h
Summary of the method: as §2

[15] = test system: human prostate carcinoma PC-3; assay: MTT anti-cancer assay; format: cell-based; settings: PC-3, 24 h
Summary of the method: as §2

[16] = test system: human glioblastoma astrocytoma U251MG; assay: MTT anti-cancer assay; format: cell-based; settings: U251-MG, 24 h
Summary of the method: as §2

[17] = test system: human breast cancer MCF-7; assay: MTT anti-cancer assay; format: cell-based; settings: MCF-7, 24 h
Summary of the method: as §2

[18] = test system: normal human microvessel endothelial cells HMEC-1; assay: MTT assay on normal cells; format: cell-based
Summary of the method: as §2

[19] = test system: five diverse human cancer cell lines; assay: MTT anti-cancer assay, summary over five cancer cell lines; format: cell-based; settings: read-out: IC50s over the cancer cell lines
Summary of the method: as §2

[20] = Haemolysis assay; format: cell-based; settings: horse erythrocytes, 2% suspension
Summary of the method: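 A 2% horse erythrocyte suspension in PBS was incubated with test compound at 1–512 μM for 2 h at 37 °C, with PBS and 1% Triton X-100 as controls. After centrifugation at 900× g for 5 min, supernatant absorbance was read at 550 nm. HC50 was calculated from normalised curves.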

RKKRRQRRRLNLKALLAVAKKIL-NH2 [tMP-C]
% α-helix 10 mM NH4AC ([1]; 10 mM NH4AC buffer): 9% | % α-helix 50% TFE (v/v) ([1]; 50% TFE in 10 mM NH4AC): 28% | serum stability (in words) [2]: poor serum stability | MBC [3]: 4 µM | MIC [3]: 4 µM | MBC [4]: 2 µM | MIC [4]: 2 µM | MBC [5]: 2 µM | MIC [5]: 2 µM | MBC [6]: 8 µM | MIC [6]: 4 µM | MBC [7]: 4 µM | MIC [7]: 4 µM | MBC [8]: 16 µM | MIC [8]: 8 µM | MIC and MBC values [9]: at most 16 µM | MBIC ([10]; S. aureus biofilm formation): 32 µM | MBEC ([10]; S. aureus existing biofilm): 256 µM | MBIC ([11]; P. aeruginosa biofilm formation): 8 µM | MBEC ([11]; P. aeruginosa existing biofilm): 128 µM | maximum MBIC [12]: 32 µM | IC50 [13]: 2.79 µM | IC50 [14]: 3.86 µM | IC50 [15]: 3.86 µM | IC50 [16]: 3.36 µM | IC50 [17]: 3.7 µM | inhibitory effect ([18]; HMEC-1, concentration of 10 µM): 60% | IC50 ([18]; HMEC-1 normal cells, 24 h, MTT): 9.18 µM | IC50 [19]: < 4 µM | HC50 at 2 h [20]: 77.9 µM
